Assay results from ChEMBL document CHEMBL4840303, “Design, synthesis, biological evaluation and pharmacophore model analysis of novel tetrahydropyrrolo[3,4-c]pyrazol derivatives as potential TRKs inhibitors” (Eur J Med Chem, 2021).

Tests used:
[1] = molecular target: Serine/threonine-protein kinase mTOR (Homo sapiens) (UniProt P42345); experiment: Inhibition of recombinant GST-tagged human mTOR (1360 to 2549 residues) expressed in baculovirus expression system at 1 uM measured by select screen assay relative to control
Summary of the method: (§1)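 Single-concentration profiling at 1.0 µM in a 28-kinase SelectScreen panel; percent inhibition reported.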

[2] = molecular target: RAC-alpha serine/threonine-protein kinase (Homo sapiens) (UniProt P31749); experiment: Inhibition of recombinant His-tagged human full length AKT1 expressed in baculovirus expression system at 1 uM measured by select screen assay relative to control; summary of the method: as §1
KM12 [3] = experiment: Induction of apoptosis in human KM12 cells assessed as late apoptotic cells at 500 nM measured after 48 hrs by AnnexinV-FITC/PI staining based flowcytometry assay relative to control; format: functional
Summary of the method: (§2)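 They were detached with trypsin, washed twice in PBS, and 10^5 cells were suspended in Annexin V binding buffer. Cells were stained with FITC-Annexin V and PI for 10 min at room temperature in the dark, diluted with PBS and analysed by flow cytometry.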

KM12 [4] = experiment: Cell cycle arrest in human KM12 cells assessed as accumulation of cells at G1 phase at 125 nM measured after 48 hrs by AnnexinV-FITC/PI staining based flowcytometry method relative to control; format: functional
KM12 [5] = experiment: Induction of apoptosis in human KM12 cells assessed as necrotic cells at 125 nM measured after 48 hrs by AnnexinV-FITC/PI staining based flowcytometry assay relative to control; format: functional; summary of the method: as §2
[6] = molecular target: Protein kinase C alpha type (Homo sapiens) (UniProt P17252); experiment: Inhibition of recombinant GST-tagged human full length PRKCA expressed in insect expression system at 1 uM measured by select screen assay relative to control; summary of the method: as §1
[7] = AUC (0 to infinity) in Sprague dawley rat at 3 mg/kg, po; format: ADME, organism-based; set-up: time infinity, route oral, dose 3 mg/kg; details: in vivo
Summary of the method: (§3)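 Blood was collected into heparin tubes at specified time points and centrifuged at once (4 °C, 4000 rpm, 20 min). Plasma levels were quantified by LC-MS/MS. Parameters came from noncompartmental analysis.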

KM12 [8] = experiment: Cell cycle arrest in human KM12 cells assessed as accumulation of cells at G2 phase at 62.5 nM measured after 48 hrs by AnnexinV-FITC/PI staining based flowcytometry method relative to control; format: functional
[9] = Half life in Sprague dawley rat at 1 mg/kg, iv; format: ADME, organism-based; details: in vivo; summary of the method: as §3
[10] = molecular target: Aurora kinase A (Homo sapiens) (UniProt O14965); experiment: Inhibition of recombinant His-tagged full length human Aurora A expressed in baculovirus expression system at 1 uM measured by select screen assay relative to control; summary of the method: as §1
KM12 [11] = experiment: Cell cycle arrest in human KM12 cells assessed as accumulation of cells at G1 phase at 250 nM measured after 48 hrs by AnnexinV-FITC/PI staining based flowcytometry method relative to control; format: functional
KM12 [12] = experiment: Cell cycle arrest in human KM12 cells assessed as accumulation of cells at S phase at 62.5 nM measured after 48 hrs by AnnexinV-FITC/PI staining based flowcytometry method relative to control; format: functional
[13] = molecular target: Serine/threonine-protein kinase TBK1 (Homo sapiens) (UniProt Q9UHD2); experiment: Inhibition of recombinant GST-tagged full length human TBK1 expressed in baculovirus expression system at 1 uM measured by select screen assay relative to control; summary of the method: as §1
KM12 [14] = experiment: Cell cycle arrest in human KM12 cells assessed as accumulation of cells at less G1 phase at 1000 nM measured after 48 hrs by AnnexinV-FITC/PI staining based flowcytometry method relative to control; format: functional
[15] = molecular target: Fibroblast growth factor receptor 1 (Homo sapiens) (UniProt P11362); experiment: Inhibition of recombinant His-tagged human FGFR1 expressed in baculovirus expression system at 1 uM measured by select screen assay relative to control; summary of the method: as §1
[16] = Stability in human plasma assessed as compound remaining incubated for 30 mins by LC-MS/MS analysis; format: ADME, cell-free; details: read-out: Stability
Summary of the method: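 Pooled frozen human plasma thawed at 37 °C, centrifuged to remove clots, pH adjusted to 7.4 if required. Spiked to 2 µM final (from 100 µM dosing solution), in duplicate, incubated at 37 °C in a water bath. Sampled at 0, 10, 30, 60 and 120 min, quenched with acetonitrile stop solution containing internal standards, centrifuged, and supernatant analysed by LC-MS/MS for percent remaining.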

KM12 [17] = experiment: Cell cycle arrest in human KM12 cells assessed as accumulation of cells at G2 phase at 250 nM measured after 48 hrs by AnnexinV-FITC/PI staining based flowcytometry method relative to control; format: functional
KM12 [18] = experiment: Cell cycle arrest in human KM12 cells assessed as accumulation of cells at greater G1 phase at 62.5 nM measured after 48 hrs by AnnexinV-FITC/PI staining based flowcytometry method relative to control; format: functional
KM12 [19] = experiment: Cell cycle arrest in human KM12 cells assessed as accumulation of cells at less G1 phase at 250 nM measured after 48 hrs by AnnexinV-FITC/PI staining based flowcytometry method relative to control; format: functional
KM12 [20] = experiment: Induction of apoptosis in human KM12 cells assessed as necrotic cells at 1000 nM measured after 48 hrs by AnnexinV-FITC/PI staining based flowcytometry assay relative to control; format: functional; summary of the method: as §2
[21] = molecular target: RAF proto-oncogene serine/threonine-protein kinase (Homo sapiens) (UniProt P04049); experiment: Inhibition of recombinant GST-tagged human RAF1 expressed in baculovirus expression system at 1 uM measured by select screen assay relative to control; summary of the method: as §1
[22] = Clearance in human microsomes assessed as half life at 100 uM measured after 60 mins by LC-MS/MS analysis; format: ADME, Liver, Microsome
Summary of the method: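 Pooled human liver microsomes were diluted to 0.59 mg/mL (working solution) in 100 mM potassium phosphate buffer and pre-warmed at 37 °C. Compound was added from a 100 µM working solution, with NADPH cofactor prepared in 10 mM MgCl2. Incubation ran at 37 °C for 60 min. Aliquots were quenched at 5, 15, 30, 45 and 60 min. A control without NADPH was run in buffer. Samples were analysed by LC-MS/MS.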

KM12 [23] = experiment: Cell cycle arrest in human KM12 cells assessed as accumulation of cells at greater G1 phase at 1000 nM measured after 48 hrs by AnnexinV-FITC/PI staining based flowcytometry method relative to control; format: functional
KM12 [24] = experiment: Cell cycle arrest in human KM12 cells assessed as accumulation of cells at less G1 phase at 500 nM measured after 48 hrs by AnnexinV-FITC/PI staining based flowcytometry method relative to control; format: functional
[25] = molecular target: High affinity nerve growth factor receptor (Homo sapiens, UniProt P04629); experiment: Inhibition of recombinant His-tagged human TRKA expressed in baculovirus expression system at 1 uM measured by select screen assay relative to control; summary of the method: as §1
KM12 [26] = experiment: Cell cycle arrest in human KM12 cells assessed as accumulation of cells at G2 phase at 500 nM measured after 48 hrs by AnnexinV-FITC/PI staining based flowcytometry method relative to control; format: functional
KM12 [27] = experiment: Induction of apoptosis in human KM12 cells assessed as late apoptotic cells at 1000 nM measured after 48 hrs by AnnexinV-FITC/PI staining based flowcytometry assay relative to control; format: functional; summary of the method: as §2

Sequence of Aurora kinase A (Homo sapiens) (O14965 whole entry): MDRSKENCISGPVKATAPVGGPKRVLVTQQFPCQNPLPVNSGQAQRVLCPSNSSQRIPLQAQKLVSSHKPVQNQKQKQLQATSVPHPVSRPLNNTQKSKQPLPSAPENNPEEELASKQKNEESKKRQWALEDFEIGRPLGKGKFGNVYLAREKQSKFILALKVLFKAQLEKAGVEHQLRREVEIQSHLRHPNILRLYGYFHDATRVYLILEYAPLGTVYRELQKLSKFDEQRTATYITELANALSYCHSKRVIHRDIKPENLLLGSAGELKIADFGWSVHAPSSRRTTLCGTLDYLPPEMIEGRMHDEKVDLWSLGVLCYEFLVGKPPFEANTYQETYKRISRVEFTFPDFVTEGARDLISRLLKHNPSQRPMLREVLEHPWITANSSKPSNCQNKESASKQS
Sequence of RAC-alpha serine/threonine-protein kinase (Homo sapiens) (P31749 whole entry): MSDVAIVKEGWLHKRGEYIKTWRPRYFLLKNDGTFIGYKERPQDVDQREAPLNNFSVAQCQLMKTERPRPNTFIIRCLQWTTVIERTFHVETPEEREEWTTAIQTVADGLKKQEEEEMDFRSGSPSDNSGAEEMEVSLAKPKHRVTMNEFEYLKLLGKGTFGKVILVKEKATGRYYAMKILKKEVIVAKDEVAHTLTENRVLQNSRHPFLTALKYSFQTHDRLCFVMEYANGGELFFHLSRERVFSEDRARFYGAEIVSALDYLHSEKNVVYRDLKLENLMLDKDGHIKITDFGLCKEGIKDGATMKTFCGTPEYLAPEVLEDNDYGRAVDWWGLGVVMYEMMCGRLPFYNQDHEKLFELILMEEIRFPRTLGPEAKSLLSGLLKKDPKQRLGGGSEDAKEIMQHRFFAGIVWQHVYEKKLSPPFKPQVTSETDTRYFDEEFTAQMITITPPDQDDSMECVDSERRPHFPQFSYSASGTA
Sequence of Serine/threonine-protein kinase TBK1 (Homo sapiens) (Q9UHD2 whole entry): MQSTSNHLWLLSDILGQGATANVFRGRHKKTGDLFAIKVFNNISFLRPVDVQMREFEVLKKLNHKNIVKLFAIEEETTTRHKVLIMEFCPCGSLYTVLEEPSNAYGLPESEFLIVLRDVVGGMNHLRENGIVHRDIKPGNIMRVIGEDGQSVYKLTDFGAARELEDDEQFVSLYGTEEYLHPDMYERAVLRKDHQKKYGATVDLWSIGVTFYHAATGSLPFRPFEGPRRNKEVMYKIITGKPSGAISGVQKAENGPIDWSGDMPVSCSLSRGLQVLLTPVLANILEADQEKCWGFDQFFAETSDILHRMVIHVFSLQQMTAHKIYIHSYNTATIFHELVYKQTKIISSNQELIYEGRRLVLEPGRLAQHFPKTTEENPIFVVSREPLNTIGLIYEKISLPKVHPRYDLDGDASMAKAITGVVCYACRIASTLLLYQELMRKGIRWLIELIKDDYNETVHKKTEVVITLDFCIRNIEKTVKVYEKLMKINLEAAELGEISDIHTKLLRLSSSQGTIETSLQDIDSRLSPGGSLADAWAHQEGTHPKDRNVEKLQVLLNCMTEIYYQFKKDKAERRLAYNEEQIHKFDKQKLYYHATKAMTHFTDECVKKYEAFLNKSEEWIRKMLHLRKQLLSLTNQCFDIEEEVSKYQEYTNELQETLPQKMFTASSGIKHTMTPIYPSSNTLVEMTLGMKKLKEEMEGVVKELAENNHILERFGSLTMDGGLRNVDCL
Sequence of High affinity nerve growth factor receptor (P04629 33-796 limits assumed): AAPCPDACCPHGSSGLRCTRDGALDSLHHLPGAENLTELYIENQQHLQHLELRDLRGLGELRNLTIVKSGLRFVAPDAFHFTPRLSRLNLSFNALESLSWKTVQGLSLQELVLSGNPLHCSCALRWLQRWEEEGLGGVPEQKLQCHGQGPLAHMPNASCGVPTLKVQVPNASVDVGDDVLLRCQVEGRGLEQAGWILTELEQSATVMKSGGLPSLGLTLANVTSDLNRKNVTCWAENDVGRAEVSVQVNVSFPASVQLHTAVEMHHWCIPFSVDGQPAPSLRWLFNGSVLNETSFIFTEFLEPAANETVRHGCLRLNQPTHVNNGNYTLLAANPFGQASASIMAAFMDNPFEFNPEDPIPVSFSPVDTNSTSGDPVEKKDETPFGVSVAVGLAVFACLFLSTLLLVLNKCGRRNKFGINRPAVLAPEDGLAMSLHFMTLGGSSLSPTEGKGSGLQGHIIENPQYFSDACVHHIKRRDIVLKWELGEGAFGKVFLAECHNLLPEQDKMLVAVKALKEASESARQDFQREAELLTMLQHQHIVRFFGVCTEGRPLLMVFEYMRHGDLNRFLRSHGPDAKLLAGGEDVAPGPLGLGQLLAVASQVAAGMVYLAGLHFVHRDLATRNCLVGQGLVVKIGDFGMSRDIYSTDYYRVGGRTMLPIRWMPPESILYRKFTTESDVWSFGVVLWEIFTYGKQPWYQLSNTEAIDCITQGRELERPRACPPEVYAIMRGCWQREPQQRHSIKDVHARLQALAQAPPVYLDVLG
Sequence of RAF proto-oncogene serine/threonine-protein kinase (Homo sapiens) (P04049 whole entry): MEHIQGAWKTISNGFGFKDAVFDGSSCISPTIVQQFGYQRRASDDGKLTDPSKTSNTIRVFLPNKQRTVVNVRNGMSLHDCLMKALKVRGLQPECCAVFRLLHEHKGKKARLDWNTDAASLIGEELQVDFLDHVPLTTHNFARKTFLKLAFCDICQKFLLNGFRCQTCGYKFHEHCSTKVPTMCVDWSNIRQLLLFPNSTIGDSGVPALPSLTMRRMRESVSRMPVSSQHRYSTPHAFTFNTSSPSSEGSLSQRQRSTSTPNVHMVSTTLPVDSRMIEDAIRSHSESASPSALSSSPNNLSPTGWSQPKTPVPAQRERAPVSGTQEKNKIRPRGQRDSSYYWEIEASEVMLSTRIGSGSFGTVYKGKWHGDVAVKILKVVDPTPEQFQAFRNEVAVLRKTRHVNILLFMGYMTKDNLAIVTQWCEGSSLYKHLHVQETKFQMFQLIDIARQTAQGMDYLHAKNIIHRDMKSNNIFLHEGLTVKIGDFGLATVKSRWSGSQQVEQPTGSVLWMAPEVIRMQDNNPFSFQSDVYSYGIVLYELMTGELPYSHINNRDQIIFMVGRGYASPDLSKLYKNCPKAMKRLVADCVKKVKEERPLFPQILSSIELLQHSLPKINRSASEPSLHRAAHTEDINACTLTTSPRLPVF
Sequence of Fibroblast growth factor receptor 1 (Homo sapiens) (P11362 22-822 limits assumed): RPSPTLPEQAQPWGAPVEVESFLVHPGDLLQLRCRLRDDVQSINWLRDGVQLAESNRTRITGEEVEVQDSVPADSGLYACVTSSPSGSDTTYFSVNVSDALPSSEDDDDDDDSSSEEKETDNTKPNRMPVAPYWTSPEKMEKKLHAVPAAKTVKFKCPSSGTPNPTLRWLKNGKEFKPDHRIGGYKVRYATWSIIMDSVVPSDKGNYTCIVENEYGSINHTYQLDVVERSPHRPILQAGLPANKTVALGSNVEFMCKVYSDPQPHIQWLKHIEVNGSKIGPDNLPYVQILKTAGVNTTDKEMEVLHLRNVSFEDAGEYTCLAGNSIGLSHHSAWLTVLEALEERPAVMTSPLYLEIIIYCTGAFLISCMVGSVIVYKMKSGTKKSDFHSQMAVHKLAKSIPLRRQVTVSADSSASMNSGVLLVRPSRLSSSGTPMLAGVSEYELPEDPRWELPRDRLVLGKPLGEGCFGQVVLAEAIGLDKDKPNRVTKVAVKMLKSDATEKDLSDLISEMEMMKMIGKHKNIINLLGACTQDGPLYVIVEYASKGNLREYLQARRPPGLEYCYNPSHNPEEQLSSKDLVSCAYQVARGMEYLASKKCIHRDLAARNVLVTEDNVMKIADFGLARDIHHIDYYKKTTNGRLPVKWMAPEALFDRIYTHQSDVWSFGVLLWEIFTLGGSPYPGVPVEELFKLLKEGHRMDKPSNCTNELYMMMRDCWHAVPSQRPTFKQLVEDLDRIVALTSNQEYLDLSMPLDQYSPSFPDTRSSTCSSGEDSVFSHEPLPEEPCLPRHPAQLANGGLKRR

inhibition [1]: 1%
inhibition [2]: 2%
inhibition [6]: 3%
AUC(0-inf) [7]: 2890 ng·h/mL
half-life [9]: 1.51 h
inhibition [10]: 11%
inhibition [13]: 7%
inhibition [15]: 60%
remaining at 0.5 h [16]: 95.7%
inhibition [21]: 11%
microsomal CLint at 100 µM [22]: 46.8 µL/min/mg
inhibition [25]: 102%
SMILES: CN1CCN(c2ccc(C(=O)Nc3n[nH]c4c3CN(Cc3cc(F)cc(F)c3)C4(C)C)cc2)CC1
Activity (KM12 [3]): 39.1%
Activity (KM12 [4]): 56.6%
Activity (KM12 [5]): 0.07%
Activity (KM12 [8]): 15.8%
Activity (KM12 [11]): 74%
Activity (KM12 [12]): 35.6%
Activity (KM12 [14]): 7.77%
Activity (KM12 [17]): 9.26%
Activity (KM12 [18]): 4.25%
Activity (KM12 [19]): 5.86%
Activity (KM12 [20]): 0.04%
Activity (KM12 [23]): 1.59%
Activity (KM12 [24]): 7.65%
Activity (KM12 [26]): 8.75%
Activity (KM12 [27]): 39.95%
